Data published in ChEMBL document CHEMBL1255504, “Functional profiling of p53-binding sites in Hdm2 and Hdmx using a genetic selection system” (Bioorg Med Chem, 2010).
Activity calls are given as the source filed them. No cut-off for these calls is given here. Where a SMILES comes first, the peptide text is derived from it. The star is where a group is joined. Isobutyryl = CC(C)C(=O)*; Piperidide = C1CCN(*)CC1; Cbz = O=C(OCc1ccccc1)*; PhAc = O=C(Cc1ccccc1)*; Boc = CC(C)(C)OC(=O)*; NHBn = c1ccc(CN*)cc1; Piv = CC(C)(C)C(=O)*; NHtBu = CC(C)(C)N*

Columns and labels:
[1] = biological target: T1, E3 ubiquitin-protein ligase Mdm2 (Homo sapiens, UniProt Q00987); experiment: Inhibition of GST-tagged p53 binding to Hdm2 by ELISA
[2] = biological target: T1, E3 ubiquitin-protein ligase Mdm2; experiment: Inhibition of GST-tagged Hdm2 expressed in Escherichia coli harboring integrated p53-Hmd2 protein assessed as blockade of enzyme-p53 interaction by beta-galactosidase assay; details: concentration not given here
Summary of the method: (§1)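 E. coli reporter strain SNS126 (HIS3-KanR-lacZ) carrying chromosomally integrated DBD-fusion repressor halves (Hdm2–p53 or Hdmx–p53), transformed with SICLOPPS cyclic-peptide constructs and tested in both native and opposite strains. Cells grown on solid LB with 32 µM IPTG plus 9.7 µM L-arabinose; β-galactosidase measured by ONPG hydrolysis. % derepression = percent β-galactosidase enhancement relative to unrepressed (DBD-only) control.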
Target sequence in this assay (Q00987 whole entry, looked up): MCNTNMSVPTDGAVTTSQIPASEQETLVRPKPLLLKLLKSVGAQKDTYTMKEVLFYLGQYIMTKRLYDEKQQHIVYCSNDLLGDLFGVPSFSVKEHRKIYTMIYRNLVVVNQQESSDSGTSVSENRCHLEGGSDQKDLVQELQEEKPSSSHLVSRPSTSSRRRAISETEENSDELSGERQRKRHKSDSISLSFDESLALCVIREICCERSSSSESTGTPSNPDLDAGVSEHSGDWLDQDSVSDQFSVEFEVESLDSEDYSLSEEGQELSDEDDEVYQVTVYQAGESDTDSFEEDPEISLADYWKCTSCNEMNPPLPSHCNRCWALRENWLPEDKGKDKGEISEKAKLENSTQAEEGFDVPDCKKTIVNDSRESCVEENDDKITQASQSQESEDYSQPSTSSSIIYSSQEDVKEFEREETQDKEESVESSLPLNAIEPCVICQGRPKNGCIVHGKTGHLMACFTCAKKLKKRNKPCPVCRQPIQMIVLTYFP

[3] = biological target: T1, E3 ubiquitin-protein ligase Mdm2; experiment: Inhibition of GST-tagged Hdm2 expressed in Escherichia coli harboring integrated p53-MDMX protein assessed as enzyme-p53 interaction by beta-galactosidase assay; details: concentration not given here; summary of the method: as §1
Target sequence in this assay (Q00987 whole entry, looked up): as above

[4] = biological target: T1, E3 ubiquitin-protein ligase Mdm2; experiment: Inhibition of GST-tagged Hdm2 expressed in Escherichia coli harboring integrated p53-Hmd2 protein assessed as enzyme-p53 interaction by beta-galactosidase assay; details: concentration not given here; summary of the method: as §1
Target sequence in this assay (Q00987 whole entry, looked up): as above

[5] = biological target: T1, E3 ubiquitin-protein ligase Mdm2; experiment: Inhibition of GST-tagged Hdm2 expressed in Escherichia coli harboring integrated p53-MDMX protein assessed as blockade of enzyme-p53 interaction by beta-galactosidase assay; details: concentration not given here; summary of the method: as §1
Target sequence in this assay (Q00987 whole entry, looked up): as above

[6] = biological target: T1, E3 ubiquitin-protein ligase Mdm2; experiment: Inhibition of GST-tagged Hdm2 expressed in Escherichia coli harboring integrated p53-Hmd2 protein assessed as enhancement of enzyme-p53 interaction by beta-galactosidase assay; details: concentration not given here; summary of the method: as §1
Target sequence in this assay (Q00987 whole entry, looked up): as above

[7] = biological target: T1, E3 ubiquitin-protein ligase Mdm2; experiment: Inhibition of GST-tagged Hdm2 expressed in Escherichia coli harboring integrated p53-MDMX protein assessed as enhancement of enzyme-p53 interaction by beta-galactosidase assay; details: concentration not given here; summary of the method: as §1
Target sequence in this assay (Q00987 whole entry, looked up): as above

[8] = biological target: T2, Protein Mdm4 (Homo sapiens) (UniProt O15151); experiment: Inhibition of GST-tagged MDMX expressed in Escherichia coli harboring integrated p53-MDMX protein assessed as blockade of enzyme-p53 interaction by beta-galactosidase assay; set-up: concentration or dose not given beside the values; details: concentration not given here; summary of the method: as §1
T2 sequence (whole entry): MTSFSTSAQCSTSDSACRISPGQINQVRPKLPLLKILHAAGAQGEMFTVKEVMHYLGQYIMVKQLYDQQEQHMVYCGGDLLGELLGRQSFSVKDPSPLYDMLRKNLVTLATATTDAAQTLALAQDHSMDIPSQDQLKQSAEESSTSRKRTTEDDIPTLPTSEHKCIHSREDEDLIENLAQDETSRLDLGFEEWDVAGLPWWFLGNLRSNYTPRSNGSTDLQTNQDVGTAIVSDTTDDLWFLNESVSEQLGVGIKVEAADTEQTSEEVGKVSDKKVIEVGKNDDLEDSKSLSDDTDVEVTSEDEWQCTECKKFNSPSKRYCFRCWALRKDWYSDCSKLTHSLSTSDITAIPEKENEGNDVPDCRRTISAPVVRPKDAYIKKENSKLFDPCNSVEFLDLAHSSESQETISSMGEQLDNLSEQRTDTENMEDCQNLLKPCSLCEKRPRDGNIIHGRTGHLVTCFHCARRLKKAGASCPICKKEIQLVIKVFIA

[9] = biological target: T2, Protein Mdm4 (Homo sapiens); experiment: Inhibition of GST-tagged MDMX expressed in Escherichia coli harboring integrated p53-Hmd2 protein assessed as enhancement of enzyme-p53 interaction by beta-galactosidase assay; set-up: concentration or dose not given beside the values; details: concentration not given here; summary of the method: as §1
[10] = biological target: T2, Protein Mdm4 (Homo sapiens); experiment: Inhibition of GST-tagged MDMX expressed in Escherichia coli harboring integrated p53-MDMX protein assessed as enzyme-p53 interaction by beta-galactosidase assay; set-up: concentration or dose not given beside the values; details: concentration not given here; summary of the method: as §1
[11] = biological target: T2, Protein Mdm4 (Homo sapiens); experiment: Inhibition of GST-tagged MDMX expressed in Escherichia coli harboring integrated p53-Hmd2 protein assessed as enzyme-p53 interaction by beta-galactosidase assay; set-up: concentration or dose not given beside the values; details: concentration not given here; summary of the method: as §1
[12] = biological target: T2, Protein Mdm4 (Homo sapiens); experiment: Inhibition of GST-tagged MDMX expressed in Escherichia coli harboring integrated p53-MDMX protein assessed as enhancement of enzyme-p53 interaction by beta-galactosidase assay; set-up: concentration or dose not given beside the values; details: concentration not given here; summary of the method: as §1
[13] = biological target: T2, Protein Mdm4 (Homo sapiens); experiment: Inhibition of GST-tagged MDMX expressed in Escherichia coli harboring integrated p53-Hmd2 protein assessed as blockade of enzyme-p53 interaction by beta-galactosidase assay; details: concentration not given here; summary of the method: as §1
[14] = Solubility of the compound; type: physicochemical

## CC(C)C(=O)N[C@@H](CCCNC(=N)N)C(=O)N[C@@H](Cc1c[nH]c2ccccc12)C(=O)N[C@@H](Cc1ccccc1)C(=O)NC(C)(C)C (Isobutyryl-Arg-Trp-Phe-NHtBu)
[1]
  inhibition: inactive

## N=C(N)NCCC[C@H](NC(=O)OCc1ccccc1)C(=O)N[C@@H](Cc1c[nH]c2ccccc12)C(=O)N[C@@H](Cc1ccccc1)C(=O)N1CCCCC1 (Cbz-Arg-Trp-Phe-Piperidide)
[1]
  inhibition: inactive

## H-CIFYYV-OH
[2]
  inhibition: 51%
[3]
  inhibition: 66%
[4]
  inhibition: 67%
[5]
  inhibition: 42%
[6]
  inhibition: 34%
[7]
  inhibition: 24%

## H-CHLRWL-OH
[8]
  inhibition: 58%
[9]
  inhibition: 7%
[10]
  inhibition: 75%
[11]
  inhibition: 41%
[12]
  inhibition: 34%
[13]
  inhibition: 10%

## N=C(N)NCCC[C@H](NC(=O)OCc1ccccc1)C(=O)N[C@@H](Cc1c[nH]c2ccccc12)C(=O)N[C@@H](Cc1ccccc1)C(=O)NCc1ccccc1 (Cbz-Arg-Trp-Phe-NHBn)
[1]
  inhibition: inactive

## CC(C)(C)OC(=O)N[C@@H](CCCNC(=N)N)C(=O)N[C@@H](Cc1c[nH]c2ccccc12)C(=O)N[C@@H](Cc1ccccc1)C(=O)NCc1ccccc1 (Boc-Arg-Trp-Phe-NHBn)
[1]
  inhibition: inactive

## H-CIWWYM-OH
[2]
  inhibition: 12%
[3]
  inhibition: 70%
[4]
  inhibition: 41%
[5]
  inhibition: 49%
[6]
  inhibition: 8%
[7]
  inhibition: 29%

## H-CLWWYM-OH
[2]
  inhibition: 18%
[3]
  inhibition: 65%
[4]
  inhibition: 45%
[5]
  inhibition: 41%
[6]
  inhibition: 12%
[7]
  inhibition: 24%

## CC(C)C(=O)N[C@@H](CCCNC(=N)N)C(=O)N[C@@H](Cc1c[nH]c2ccccc12)C(=O)N[C@@H](Cc1ccccc1)C(=O)NCc1ccccc1 (Isobutyryl-Arg-Trp-Phe-NHBn)
[1]
  inhibition: inactive

## CC(C)COC(=O)N[C@@H](CCCNC(=N)N)C(=O)N[C@@H](Cc1c[nH]c2ccccc12)C(=O)N[C@@H](Cc1ccccc1)C(=O)NCc1ccccc1
[1]
  inhibition: inactive

## CC(C)(C)NC(=O)[C@H](Cc1ccccc1)NC(=O)[C@H](Cc1c[nH]c2ccccc12)NC(=O)[C@H](CCCNC(=N)N)NC(=O)Cc1ccccc1 (PhAc-Arg-Trp-Phe-NHtBu)
[1]
  inhibition: inactive

## CC(C)(C)NC(=O)[C@H](Cc1ccccc1)NC(=O)[C@H](Cc1c[nH]c2ccccc12)NC(=O)[C@H](CCCNC(=N)N)NC(=O)C(C)(C)C (Piv-Arg-Trp-Phe-NHtBu)
[1]
  inhibition: inactive

## N=C(N)NCCC[C@H](NC(=O)Cc1ccccc1)C(=O)N[C@@H](Cc1c[nH]c2ccccc12)C(=O)N[C@@H](Cc1ccccc1)C(=O)NCc1ccccc1 (PhAc-Arg-Trp-Phe-NHBn)
[1]
  inhibition: inactive

## H-CDLRWF-OH
[8]
  inhibition: 76%
[9]
  inhibition: 4%
[10]
  inhibition: 86%
[11]
  inhibition: 37%
[12]
  inhibition: 45%
[13]
  inhibition: 6%

## CC(C)COC(=O)N[C@@H](CCCNC(=N)N)C(=O)N[C@@H](Cc1c[nH]c2ccccc12)C(=O)N[C@@H](Cc1ccccc1)C(=O)NC(C)(C)C
[1]
  inhibition: inactive

## CC(C)(C)C(=O)N[C@@H](CCCNC(=N)N)C(=O)N[C@@H](Cc1c[nH]c2ccccc12)C(=O)N[C@@H](Cc1ccccc1)C(=O)NCc1ccccc1 (Piv-Arg-Trp-Phe-NHBn)
[1]
  inhibition: inactive

## H-CMFYYI-OH
[2]
  inhibition: 18%
[3]
  inhibition: 63%
[4]
  inhibition: 45%
[5]
  inhibition: 37%
[6]
  inhibition: 12%
[7]
  inhibition: 22%

## H-CKAVLF-OH
[8]
  inhibition: 51%
[9]
  inhibition: 5%
[10]
  inhibition: 71%
[11]
  inhibition: 38%
[12]
  inhibition: 30%
[13]
  inhibition: 7%

## CC(C)[C@H](NC(=O)[C@H](Cc1ccc(O)cc1)NC(=O)[C@H](Cc1ccc(O)cc1)NC(=O)[C@H](Cc1ccccc1)NC(=O)OC(C)(C)C)C(=O)N1CCCCC1 (Boc-FYYV-Piperidide)
[14]
  solubility: Insoluble

## CC(C)(C)OC(=O)N[C@@H](CCCNC(=N)N)C(=O)N[C@@H](Cc1c[nH]c2ccccc12)C(=O)N[C@@H](Cc1ccccc1)C(=O)N1CCCCC1
[1]
  inhibition: inactive

## H-CLFFNY-OH
[8]
  inhibition: 47%
[9]
  inhibition: 12%
[10]
  inhibition: 69%
[11]
  inhibition: 45%
[12]
  inhibition: 28%
[13]
  inhibition: 18%

## CC[C@H](C)[C@H](NC(=O)OC(C)(C)C)C(=O)N[C@@H](Cc1ccccc1)C(=O)N[C@@H](Cc1ccc(O)cc1)C(=O)N[C@@H](Cc1ccc(O)cc1)C(=O)N[C@H](C(=O)N1CCCCC1)C(C)C (Boc-IFYYV-Piperidide)
[14]
  solubility: Insoluble

## H-CRLLDF-OH
[8]
  inhibition: 49%
[9]
  inhibition: 5%
[10]
  inhibition: 70%
[11]
  inhibition: 38%
[12]
  inhibition: 29%
[13]
  inhibition: 7%

## CC[C@H](C)[C@@H]1NC(=O)[C@H](C)NC(=O)[C@H](C(C)C)NC(=O)[C@H](Cc2ccc(O)cc2)NC(=O)[C@H](Cc2ccc(O)cc2)NC(=O)[C@H](Cc2ccccc2)NC1=O (cyclo(AIFYYV))
[1]
  Activity: Dose-dependent effect
  IC50: 209 µM

## CC(C)(C)NC(=O)[C@H](Cc1ccccc1)NC(=O)[C@H](Cc1c[nH]c2ccccc12)NC(=O)[C@H](CCCNC(=N)N)NC(=O)OC(C)(C)C (Boc-Arg-Trp-Phe-NHtBu)
[1]
  inhibition: inactive
